Assay results pooled from the literature.
Lines come from different studies, so protocols differ. pKi: −log10 of the molar value.
HRH1: Histamine H1 receptor (HRH1, Homo sapiens, UniProt P35367)
Adora1: Adenosine receptor A1 (Adora1, Rattus norvegicus, UniProt P25099)

target	assay	setting	pKi	SMILES
Induced myeloid leukemia cell differentiation protein Mcl-1 (MCL1, Homo sapiens, UniProt Q07820)	ligand displacement, FP		8.47	CC[C@H](C)[C@H](NC(=O)[C@H](CCC(=O)O)NC(=O)[C@H](CC(=O)O)NC(=O)CNC(=O)[C@H](CC(C)C)NC(=O)[C@H](CCCNC(=N)N)NC(=O)[C@H](CCC(N)=O)NC(=O)[C@H](CC(C)C)NC(=O)[C@H](CO)NC(=O)[C@H](CCC(N)=O)NC(=O)[C@@H](NC(=O)[C@H](CC(C)C)NC(=O)[C@H](Cc1c[nH]c2ccccc12)NC(=O)[C@@H](NC(=O)[C@H](CCC(=O)O)NC(=O)[C@@H]1CCCN1C(=O)[C@H](CCCNC(=N)N)NC(C)=O)[C@@H](C)CC)[C@@H](C)O)C(=O)N[C@@H](CC(N)=O)C(=O)N[C@@H](C)C(=O)N[C@@H](Cc1ccc(O)cc1)C(=O)N[C@@H](Cc1ccc(O)cc1)C(=O)N[C@@H](C)C(=O)N[C@@H](CCCNC(=N)N)C(N)=O
Carbonic anhydrase 9 (CA9, Homo sapiens, UniProt Q16790)	enzyme activity, inhibitor		6.54	CN1CCN(c2ccc(-c3ccnn3-c3ccc(S(N)(=O)=O)cc3)cc2)CC1
HRH1	ligand displacement, radioligand	cell membranes	5.43	O=C1CCCc2ccc(OCc3ccc(OCCCN4CCCCC4)cc3)cc21
Tyrosine-protein phosphatase non-receptor type 2 (PTPN2, Homo sapiens, UniProt P17706)	enzyme activity, inhibitor		5.22	CC(C)[C@@H](CC[C@@H](C)[C@H]1CC[C@H]2[C@@H]3[C@H](O)C[C@H]4C[C@@H](NCCCNCCCCNCCCN)CC[C@]4(C)[C@H]3CC[C@]12C)OS(=O)(=O)O
Protein-arginine deiminase type-4 (PADI4, Homo sapiens, UniProt Q9UM07)	enzyme activity, inhibitor		4.80	CCn1c(-c2nc3cc(C(=O)N4CCC[C@@H](N)C4)cc(OC)c3n2C)cc2cccnc21
Adora1	ligand displacement, radioligand	cell membranes	5.57	CC(C)CN1CCCn2c1nc1c2c(=O)n(C)c(=O)n1C
Proton-coupled folate transporter (Homo sapiens, UniProt Q96NT5)	transporter uptake, inhibitor, radiometric	pH 5.5	6.23	Nc1nc2ncc(CNc3ccc(C(=O)N[C@@H](CCC(=O)O)C(=O)O)cc3)nc2c(=O)[nH]1
Adora1	ligand displacement, radioligand	cell membranes	< 4.60	C=CN1CCCn2c1nc1c2c(=O)n(C)c(=O)n1C
Muscarinic acetylcholine receptor M4 (CHRM4, Homo sapiens, UniProt P08173)	cell-free assay, radioligand		< 5.00	CCCCN1CCC(COC(=O)c2ccc(N)c(OCF)c2)CC1
Adora1	ligand displacement, radioligand	cell membranes	≤ 4.60	CCN1CCCn2c1nc1c2c(=O)n(C)c(=O)n1C
NAD-dependent protein deacylase sirtuin-5, mitochondrial (SIRT5, Homo sapiens, UniProt Q9NXA8)	enzyme activity, inhibitor		5.48	NC(=O)CCNC(=S)NCCCC[C@H](NS(=O)(=O)c1cccc(F)c1)C(=O)N[C@@H](Cc1c[nH]c2ccccc12)C(=O)NC1CCC1
Adora1	ligand displacement, radioligand	cell membranes	≤ 4.60	C#CCN1CCCn2c1nc1c2c(=O)n(C)c(=O)n1C
HRH1	ligand displacement, radioligand	cell membranes	6.10	CN(C)c1ccc(/C=C2\CCc3cc(OCCCN4CCCCC4)ccc3C2=O)cc1
